Key:
HRECs = experiment: Matrigel based tube formation assay; format: cell-based, human; details: HRECs on Matrigel, 8 hours, different concentrations
Method in brief: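 HRECs (passage 5–8) in EGM-2 were seeded at 15,000 cells per well onto Matrigel-coated wells, with DMSO vehicle or a range of test compound concentrations. A known antiangiogenic homoisoflavonoid served as positive control. After 8 h, wells were imaged and tube length was quantified by image analysis. Mean ± SEM, n=3–6 wells, duplicate experiments; one-way ANOVA with Dunnett's post hoc test vs DMSO.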

[1] = test system: HRECs (human retinal microvascular endothelial cells); details: read-out: GI50 (HREC); as reported; cited from earlier work
[2] = test system: HUVECs (human umbilical vein endothelial cells); details: read-out: GI50 (HUVEC); as reported; cited from earlier work
[3] = test system: 92–1 uveal melanoma cells; details: read-out: GI50 (92–1); as reported; cited from earlier work
Y79 retinoblastoma cells = details: read-out: GI50 (Y79); as reported; cited from earlier work

| SMILES | ability of HRECs to form tubes (tubule length compared to DMSO control) (HRECs) | GI50 [1] [µM] | GI50 [2] [µM] | GI50 [3] [µM] | GI50 (Y79 retinoblastoma cells) [µM] |
| --- | --- | --- | --- | --- | --- |
| COc1ccc(/C=C2\COc3cc(OC)c(OC)c(O)c3C2=O)cc1O [Compound 48, (E)-5-hydroxy-6,7-trimethoxy-3-(3ʹhydroxy-4ʹ-methoxybenzylidene)-4-chromanone] | effective | – | – | – | – |
| COc1ccc(C[C@@H]2COc3cc(OC)c(OC)c(OC)c3C2=O)cc1O [Compound 45, 5,6,7-trimethoxy-3(R)-(3ʹhydroxy-4ʹ-methoxybenzyl)-4-chromanone] | effective | – | – | – | – |
| CCOc1ccc(C(=O)/C=C/c2ccc(OC)c(OC)c2)c(O)c1C [Compound 50, (E)-3-(3,4-dimethoxylphenyl)-1-(4-ethoxy-2-hydroxy-3-methyl-phenyl)prop-2-en-1-one] | effective | – | – | – | – |
| COc1ccc(CC2COc3cc(O)c(OC)c(O)c3C2=O)cc1O (stereo not shown) [cremastranone] | – | 0.22 | 0.38 | 48 | 9.8 |
